Source: article PMC11542726 (Methods in enzymology, 2024)
Entries after “also recorded” stand apart in the source; their conditions may differ.

Experiments:
Crk SH2 [1] = test: FP competition assay: unlabeled peptides vs FAM-DVpYDVPP; assay type: binding, mouse Crk protein 1 – 118 identical to human CRK protein; details: 4 nM FAM-labeled phosphorylated peptide, 150 nM Crk SH2, unlabeled competitor peptides; data not shown
How it was run: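 Polarization is read as mP values. For each unlabeled peptide, the concentration giving 50% displacement of the FAM probe is obtained by non-linear regression.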

Crk SH2 [2] = test: Differential scanning fluorimetry; assay type: binding, mouse Crk protein 1 – 118 identical to human CRK protein; details: 10 μM Crk SH2, 10X SYPRO Orange, peptides 0-300 μM, 50 mM HEPES, pH 7.5, 150 mM NaCl; 25 to 95°C at 0.2°C/s; Figure 6B
How it was run: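 Before dye addition, Crk SH2 (10 μM final) is preincubated with peptides, dispensed from DMSO or buffer, for 30 min at room temperature. SYPRO Orange is then added and samples are melted. Tm is taken from the fluorescence curve or its first derivative as the half-unfolded point. ΔTm is the change in Tm on ligand binding. A DMSO series of 0–2% was also run.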

Crk SH2 [3] = test: Fluorescence polarization; assay type: mouse Crk protein 1 – 118 identical to human CRK protein; details: direct binding; various concentrations of FAM-conjugated peptides titrated into 4 nM Crk SH2, 20 mM HEPES pH 7.5, 0.025% Triton X-100; 384-well, 480-nm excitation, 535-nm emission; repeated at least three times; Figure 6A
Crk SH2 vs CrkL SH2 = test: Comparison of affinity of FAM-DVpYDVPP for Crk SH2 vs CrkL SH2; assay type: binding, mouse; details: comparison in words; assay and values not given

Row | Competition of binding of Crk SH2 with FAM-DVpYDVPP (Crk SH2 [1]) | Substance | Shift of thermal unfolding curve / Tm (Crk SH2 [2]) | Increase in FP / polarization (mP) (Crk SH2 [3]) | Relative affinity, Crk SH2 vs CrkL SH2 (Crk SH2 vs CrkL SH2)
1 | much less significantly | DVFDVPP-OH | – | – | –
2 | much less significantly | DVYDVPP | no significant shift in Tm was observed; also recorded: no significant binding | – | –
3 | – | FAM-DVYDVPP | – | no significant increase in FP is observed; also recorded: No polarization is detected | –
4 | – | FAM-DVpYDVPP | – | a significant increase in FP is measured | Crk SH2 showed a higher affinity

Row | Substance | Competition of binding of Crk SH2 with FAM-DVpYDVPP (Crk SH2 [1]) | Shift of thermal unfolding curve / Tm (Crk SH2 [2]) | Increase in FP / polarization (mP) (Crk SH2 [3]) | Relative affinity, Crk SH2 vs CrkL SH2 (Crk SH2 vs CrkL SH2)
5 | DVpYDVPP-OH | effectively competed out | shift to the right; also recorded: unfolding curves shifted | – | –
